Laboratory results from ChEMBL document CHEMBL1143773, “Synthesis and studies on antidepressant and anticonvulsant activities of some 3-(2-furyl)-pyrazoline derivatives” (Eur J Med Chem, 2007).
Calls of active or inactive are those of the source. The calls are words filed in the database; no cut-off is given here.

Experiments:
Mus musculus [1] = assay: Neurotoxicity in Albino mouse at 30 mg/kg, ip after 4 hrs by RotaRod test; type: toxicity, organism-based; set-up: dose 30 mg/kg, route intraperitoneal; conditions: in vivo
In short: (§1)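 Phase I protocol of the NINCDS antiepileptic drug development programme in albino mice, covering MES, subcutaneous pentylenetetrazole (metrazol) and rotarod neurotoxicity. Doses were 30, 100 and 300 mg/kg, read at 1/2 h and 4 h. One animal per dose and time point, scored as 0/1 (no activity) or 1/1 (noticeable activity).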

Mus musculus [2] = assay: Neurotoxicity in Albino mouse at 100 mg/kg, ip after 4 hrs by RotaRod test; type: toxicity, organism-based; set-up: dose 100 mg/kg, route intraperitoneal; conditions: in vivo; in short: as §1
Mus musculus [3] = assay: Neurotoxicity in Albino mouse at 300 mg/kg, ip after 4 hrs by RotaRod test; type: toxicity, organism-based; set-up: dose 300 mg/kg, route intraperitoneal; conditions: in vivo; in short: as §1
Mus musculus [4] = assay: Anticonvulsant activity against metrazole-induced seizures in Albino mouse at 100 mg/kg, ip after 30 mins by scMet assay; type: functional, organism-based; set-up: dose 100 mg/kg; in short: as §1
Mus musculus [5] = assay: Antidepressant activity in Albino mouse assessed as duration of immobility at 10 mg/kg, ip by forced-swimming test; type: functional; conditions: route intraperitoneal
In short: (§2)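 Porsolt forced-swim test in albino mice. Drug given ip at 0.5 ml/20 g body weight, 1 h before testing. Controls received 1% aqueous Tween 80. Each mouse was placed singly in a water-filled Plexiglas cylinder for 6 min. Immobility (floating upright with only slight movements to stay afloat) was timed over the last 4 min.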

Mus musculus [6] = assay: Antidepressant activity in Albino mouse assessed as duration of immobility at 10 mg/kg, ip by forced-swimming test relative to control; type: functional; conditions: route intraperitoneal; in short: as §2
Mus musculus [7] = assay: Anticonvulsant activity in Albino mouse by MES test at 30mg/kg, ip after 30 mins; type: functional, organism-based; in short: as §1
Mus musculus [8] = assay: Anticonvulsant activity in Albino mouse by MES test at 100 mg/kg, ip after 30 mins; type: functional, organism-based; set-up: dose 100 mg/kg; in short: as §1
Mus musculus [9] = assay: Anticonvulsant activity in Albino mouse by MES test at 300 mg/kg, ip after 30 mins; type: functional, organism-based; set-up: dose 300 mg/kg; in short: as §1
Mus musculus [10] = assay: Anticonvulsant activity against metrazole-induced seizures in Albino mouse at 30 mg/kg, ip after 30 mins by scMet assay; type: functional, organism-based; set-up: dose 30 mg/kg; in short: as §1
Mus musculus [11] = assay: Anticonvulsant activity against metrazole-induced seizures in Albino mouse at 300 mg/kg, ip after 30 mins by scMet assay; type: functional, organism-based; set-up: dose 300 mg/kg; in short: as §1
Mus musculus [12] = assay: Anticonvulsant activity in Albino mouse at 30 mg/kg, ip after 4 hrs by MES test; type: functional, organism-based; set-up: dose 30 mg/kg; in short: as §1
Mus musculus [13] = assay: Anticonvulsant activity in Albino mouse at 100 mg/kg, ip after 4 hrs by MES test; type: functional, organism-based; set-up: dose 100 mg/kg; in short: as §1
Mus musculus [14] = assay: Anticonvulsant activity in Albino mouse at 300 mg/kg, ip after 4 hrs by MES test; type: functional, organism-based; set-up: dose 300 mg/kg; in short: as §1
Mus musculus [15] = assay: Anticonvulsant activity against metrazole-induced seizures in Albino mouse at 30 mg/kg, ip after 4 hrs by scMet; type: functional, organism-based; set-up: dose 30 mg/kg; in short: as §1
Mus musculus [16] = assay: Anticonvulsant activity against metrazole-induced seizures in Albino mouse at 100 mg/kg, ip after 4 hrs by scMet assay; type: functional, organism-based; set-up: dose 100 mg/kg; in short: as §1
Mus musculus [17] = assay: Anticonvulsant activity against metrazole-induced seizures in Albino mouse at 300 mg/kg, ip after 4 hrs by scMet assay; type: functional, organism-based; set-up: dose 300 mg/kg; in short: as §1
Mus musculus [18] = assay: Neurotoxicity in Albino mouse at 30 mg/kg, ip after 30 mins by RotaRod test; type: toxicity, organism-based; set-up: dose 30 mg/kg, route intraperitoneal; conditions: in vivo, 0.5 h; in short: as §1
Mus musculus [19] = assay: Neurotoxicity in Albino mouse at 100 mg/kg, ip after 30 mins by RotaRod test; type: toxicity, organism-based; set-up: dose 100 mg/kg, route intraperitoneal; conditions: in vivo, 0.5 h; in short: as §1
Mus musculus [20] = assay: Neurotoxicity in Albino mouse at 300 mg/kg, ip after 30 mins by RotaRod test; type: toxicity, organism-based; set-up: dose 300 mg/kg, route intraperitoneal; conditions: in vivo, 0.5 h; in short: as §1

Row | SMILES | Activity (Mus musculus [1]) | Activity (Mus musculus [2]) | Activity (Mus musculus [3]) | Activity (Mus musculus [4]) | Activity (Mus musculus [5]) | Activity (Mus musculus [6]) | Activity (Mus musculus [7]) | Activity (Mus musculus [8]) | Activity (Mus musculus [9]) | Activity (Mus musculus [10]) | Activity (Mus musculus [11]) | Activity (Mus musculus [12]) | Activity (Mus musculus [13]) | Activity (Mus musculus [14]) | Activity (Mus musculus [15]) | Activity (Mus musculus [16]) | Activity (Mus musculus [17]) | Activity (Mus musculus [18]) | Activity (Mus musculus [19]) | Activity (Mus musculus [20])
1 | c1ccc(N2N=C(c3ccco3)CC2c2ccco2)cc1 (configuration not stated) | Not Active | Not Active | Not Active | inactive | 169 s | -19.52% | inactive | Active | Active | inactive | inactive | inactive | inactive | inactive | inactive | inactive | inactive | Not Active | Not Active | Not Active
2 | S=C(Nc1ccccc1)N1N=C(c2ccco2)CC1c1ccco1 (configuration not stated) | Not Active | Not Active | Not Active | Active | 181 s | -13.81% | inactive | inactive | inactive | inactive | Active | inactive | inactive | inactive | inactive | inactive | inactive | Not Active | Not Active | Not Active
3 | NC(=S)N1N=C(c2ccco2)CC1c1ccco1 (configuration not stated) | Not Active | Not Active | Not Active | Active | 182 s | -13.33% | inactive | inactive | inactive | Active | Active | inactive | inactive | Active | inactive | inactive | inactive | Not Active | Not Active | Not Active
4 | CNC(=S)N1N=C(c2ccco2)CC1c1ccccc1 (configuration not stated) | Not Active | Not Active | Not Active | inactive | 201 s | -4.28% | inactive | inactive | inactive | inactive | inactive | inactive | inactive | inactive | inactive | inactive | inactive | Not Active | Not Active | Not Active
5 | S=C(Nc1ccccc1)N1N=C(c2ccco2)CC1c1ccccc1 (configuration not stated) | Not Active | Not Active | Not Active | inactive | 184 s | -12.38% | inactive | inactive | inactive | inactive | inactive | inactive | inactive | Active | inactive | inactive | inactive | Not Active | Not Active | Not Active
6 | N[C@H]1C[C@@H]1c1ccccc1.O=S(=O)(O)O | – | – | – | – | 57 s | -72.85% | – | – | – | – | – | – | – | – | – | – | – | – | – | –
